Test system: HEK-293T
Test: Multiplex assay against HEK293T
Assay type: toxicity, cell-based
Conditions: human
Procedure, shortened: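 Compound was added to live cells that had been stained at seeding with Hoechst33342, BioTracker Green Microtubule Cytoskeleton Dye, MitoTracker Red and Annexin V Alexa Fluor 680, and imaging followed on a CQ1 microscope at 37°C and 5% CO2. CellPathfinder machine-learning gating divided cells into Hoechst high-intensity objects or normal cells, normal cells into healthy, pyknosed or fragmented nuclei, and pyknosed cells into mitotic or apoptotic. Tubulin, mitochondrial-mass and membrane-permeability phenotypes are per cents of healthy-nucleus cells.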

[1] = 12 h, 1 µM, compound concentration 1 uM, replicate 1
[2] = 12 h, 1 µM, compound concentration 1 uM, replicate 2
[3] = 12 h, 10 µM, compound concentration 10 uM, replicate 1
[4] = 12 h, 10 µM, compound concentration 10 uM, replicate 2
[5] = 24 h, 1 µM, compound concentration 1 uM, replicate 1
[6] = 24 h, 1 µM, compound concentration 1 uM, replicate 2
[7] = 24 h, 10 µM, compound concentration 10 uM, replicate 1
[8] = 24 h, 10 µM, compound concentration 10 uM, replicate 2
[9] = 48 h, 1 µM, compound concentration 1 uM, replicate 1
[10] = 48 h, 1 µM, compound concentration 1 uM, replicate 2
[11] = 48 h, 10 µM, compound concentration 10 uM, replicate 1
[12] = 48 h, 10 µM, compound concentration 10 uM, replicate 2

COC[C@@H](c1ccc(C(F)(F)F)cc1)N1CCN(C2(C)CCN(C(=O)c3c(C)ncnc3C)CC2)C[C@@H]1C.O=C(O)/C=C\C(=O)O [VICRIVIROC MALEATE]
Population Apoptotic (%) [1]: 46%
Population Fragmented Nuclei (%) [1]: 7%
Population Healthy Nuclei (%) [1]: 80%
Population Hoechst High Intensity Objects (%) [1]: 9%
Population Membrane Permeable-Phenotype (%) [1]: 0%
Population Mitochondria Different-Phenotype (%) [1]: 47%
Population Mitotic Cells (%) [1]: 53%
Population Normal (%) [1]: 90%
Population Pyknosed Nuclei (%) [1]: 12%
Population Tubulin-Different-Phenotype (%) [1]: 27%
Total Cell Count [1]: 406
Population Apoptotic (%) [2]: 45%
Population Hoechst High Intensity Objects (%) [2]: 5%
Population Mitochondria Different-Phenotype (%) [2]: 51%
Population Mitotic Cells (%) [2]: 54%
Population Normal (%) [2]: 94%
Population Pyknosed Nuclei (%) [2]: 11%
Population Tubulin-Different-Phenotype (%) [2]: 17%
Total Cell Count [2]: 387
Population Apoptotic (%) [3]: 44%
Population Fragmented Nuclei (%) [3]: 6%
Population Healthy Nuclei (%) [3]: 75%
Population Hoechst High Intensity Objects (%) [3]: 8%
Population Membrane Permeable-Phenotype (%) [3]: 0%
Population Mitochondria Different-Phenotype (%) [3]: 63%
Population Mitotic Cells (%) [3]: 55%
Population Normal (%) [3]: 91%
Population Pyknosed Nuclei (%) [3]: 18%
Population Tubulin-Different-Phenotype (%) [3]: 57%
Total Cell Count [3]: 315
Population Apoptotic (%) [4]: 62%
Population Fragmented Nuclei (%) [4]: 5%
Population Healthy Nuclei (%) [4]: 72%
Population Hoechst High Intensity Objects (%) [4]: 16%
Population Mitochondria Different-Phenotype (%) [4]: 78%
Population Mitotic Cells (%) [4]: 37%
Population Normal (%) [4]: 83%
Population Pyknosed Nuclei (%) [4]: 21%
Population Tubulin-Different-Phenotype (%) [4]: 51%
Total Cell Count [4]: 265
Population Apoptotic (%) [5]: 30%
Population Fragmented Nuclei (%) [5]: 9%
Population Healthy Nuclei (%) [5]: 79%
Population Hoechst High Intensity Objects (%) [5]: 6%
Population Membrane Permeable-Phenotype (%) [5]: 0%
Population Mitochondria Different-Phenotype (%) [5]: 24%
Population Mitotic Cells (%) [5]: 69%
Population Normal (%) [5]: 93%
Population Pyknosed Nuclei (%) [5]: 10%
Population Tubulin-Different-Phenotype (%) [5]: 21%
Total Cell Count [5]: 564
Population Apoptotic (%) [6]: 31%
Population Healthy Nuclei (%) [6]: 82%
Population Hoechst High Intensity Objects (%) [6]: 5%
Population Membrane Permeable-Phenotype (%) [6]: 1%
Population Mitotic Cells (%) [6]: 68%
Population Normal (%) [6]: 94%
Population Pyknosed Nuclei (%) [6]: 8%
Population Tubulin-Different-Phenotype (%) [6]: 11%
Total Cell Count [6]: 515
Population Apoptotic (%) [7]: 34%
Population Fragmented Nuclei (%) [7]: 6%
Population Healthy Nuclei (%) [7]: 80%
Population Hoechst High Intensity Objects (%) [7]: 6%
Population Membrane Permeable-Phenotype (%) [7]: 0%
Population Mitochondria Different-Phenotype (%) [7]: 53%
Population Mitotic Cells (%) [7]: 66%
Population Normal (%) [7]: 93%
Population Pyknosed Nuclei (%) [7]: 13%
Population Tubulin-Different-Phenotype (%) [7]: 49%
Total Cell Count [7]: 406
Population Apoptotic (%) [8]: 60%
Population Fragmented Nuclei (%) [8]: 10%
Population Healthy Nuclei (%) [8]: 77%
Population Hoechst High Intensity Objects (%) [8]: 16%
Population Mitochondria Different-Phenotype (%) [8]: 70%
Population Mitotic Cells (%) [8]: 39%
Population Normal (%) [8]: 83%
Population Pyknosed Nuclei (%) [8]: 12%
Population Tubulin-Different-Phenotype (%) [8]: 39%
Total Cell Count [8]: 310
Population Apoptotic (%) [9]: 21%
Population Fragmented Nuclei (%) [9]: 11%
Population Healthy Nuclei (%) [9]: 80%
Population Hoechst High Intensity Objects (%) [9]: 2%
Population Membrane Permeable-Phenotype (%) [9]: 1%
Population Mitochondria Different-Phenotype (%) [9]: 13%
Population Mitotic Cells (%) [9]: 78%
Population Normal (%) [9]: 97%
Population Pyknosed Nuclei (%) [9]: 7%
Population Tubulin-Different-Phenotype (%) [9]: 12%
Total Cell Count [9]: 930
Population Apoptotic (%) [10]: 34%
Population Fragmented Nuclei (%) [10]: 13%
Population Healthy Nuclei (%) [10]: 81%
Population Mitochondria Different-Phenotype (%) [10]: 11%
Population Mitotic Cells (%) [10]: 65%
Population Pyknosed Nuclei (%) [10]: 5%
Population Tubulin-Different-Phenotype (%) [10]: 8%
Total Cell Count [10]: 751
Population Apoptotic (%) [11]: 38%
Population Fragmented Nuclei (%) [11]: 12%
Population Healthy Nuclei (%) [11]: 75%
Population Hoechst High Intensity Objects (%) [11]: 4%
Population Membrane Permeable-Phenotype (%) [11]: 0%
Population Mitochondria Different-Phenotype (%) [11]: 49%
Population Mitotic Cells (%) [11]: 61%
Population Normal (%) [11]: 95%
Population Pyknosed Nuclei (%) [11]: 11%
Population Tubulin-Different-Phenotype (%) [11]: 35%
Total Cell Count [11]: 559
Population Apoptotic (%) [12]: 53%
Population Fragmented Nuclei (%) [12]: 14%
Population Healthy Nuclei (%) [12]: 70%
Population Hoechst High Intensity Objects (%) [12]: 11%
Population Mitochondria Different-Phenotype (%) [12]: 50%
Population Mitotic Cells (%) [12]: 46%
Population Normal (%) [12]: 88%
Population Pyknosed Nuclei (%) [12]: 15%
Population Tubulin-Different-Phenotype (%) [12]: 38%
Total Cell Count [12]: 394
